# Reference: ChEMBL document CHEMBL3616444, “Design, synthesis and pharmacological evaluation of pyrimidobenzothiazole-3-carboxylate derivatives as selective L-type calcium channel blockers” (Bioorg Med Chem, 2015)
# Legend:
# Rattus norvegicus [1] = test: Antihypertensive activity in Norwegian albino rat model of DOCA-salt-induced hypertension assessed as inhibition of systolic blood pressure at 10 mg/kg, po after 8 hrs by non-invasive tail cuff method relative to control; format: functional
# Summary of the method: (§1)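 DOCA-salt hypertensive rats; systolic pressure by tail cuff after 10 mg/kg, recorded hourly from 0 to 10 h; percent inhibition computed. Data as mean ± SEM, repeated-measures ANOVA.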
# Rattus norvegicus [2] = test: Antihypertensive activity in Norwegian albino rat model of DOCA-salt-induced hypertension assessed as inhibition of systolic blood pressure at 10 mg/kg, po after 4 hrs by non-invasive tail cuff method relative to control; format: functional; summary of the method: as §1
# Rattus norvegicus [3] = test: Antihypertensive activity in Norwegian albino rat model of DOCA-salt-induced hypertension assessed as inhibition of systolic blood pressure at 10 mg/kg, po after 2 hrs by non-invasive tail cuff method relative to control; format: functional; summary of the method: as §1
# Rattus norvegicus [4] = test: Antihypertensive activity in Norwegian albino rat model of DOCA-salt-induced hypertension assessed as inhibition of systolic blood pressure at 10 mg/kg, po after 6 hrs by non-invasive tail cuff method relative to control; format: functional; summary of the method: as §1
# Rattus norvegicus [5] = test: Antihypertensive activity in Norwegian albino rat model of DOCA-salt-induced hypertension assessed as inhibition of systolic blood pressure at 10 mg/kg, po after 5 hrs by non-invasive tail cuff method relative to control; format: functional; summary of the method: as §1
# Rattus norvegicus [6] = test: Antihypertensive activity in Norwegian albino rat model of DOCA-salt-induced hypertension assessed as inhibition of systolic blood pressure at 10 mg/kg, po after 10 hrs by non-invasive tail cuff method relative to control; format: functional; summary of the method: as §1
# [7] = biological target: Myosin light chain kinase, smooth muscle (Homo sapiens, UniProt Q15746); test: Inhibition of MLCK (unknown origin) incubated for 15 mins using [gamma-32P]-ATP by scintillation counting method
# Summary of the method: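 Active MLCK thawed on ice with kinase assay and dilution buffers and substrate; reaction with γ-32P-ATP incubated 15 min at 30 °C in a water bath, spotted on phosphocellulose P81 paper, washed three times ~10 min in 1% phosphoric acid. Radioactivity by scintillation counting, blank-corrected cpm converted to specific activity (nmol/min/mg); IC50 from log plots, at least five determinations per concentration.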
# Rattus norvegicus [8] = test: Antihypertensive activity in Norwegian albino rat model of DOCA-salt-induced hypertension assessed as inhibition of systolic blood pressure at 10 mg/kg, po after 1 hr by non-invasive tail cuff method relative to control; format: functional; summary of the method: as §1
# Rattus norvegicus [9] = test: Antihypertensive activity in Norwegian albino rat model of DOCA-salt-induced hypertension assessed as inhibition of systolic blood pressure at 10 mg/kg, po after 9 hrs by non-invasive tail cuff method relative to control; format: functional; summary of the method: as §1
# [10] = Inhibition of porcine kidney ACE assessed as reduction in hippuryl-histidyl-leucine hydrolysis to hippuric acid release incubated for 30 mins high-throughput colorimetric method; set-up: species or system Sus scrofa
# Summary of the method: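 Porcine kidney ACE in 1 M sodium borate buffer pH 8.2 with 0.3 M NaCl and 5 mM HHL substrate (stock); 37 °C for 30 min, stopped with 1 M HCl. Released hippuric acid complexed with pyridine and benzene sulfonyl chloride, cooled on ice, yellow colour read at 410 nm; IC50 from log plots, at least five determinations per concentration.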
# Rattus norvegicus [11] = test: Antihypertensive activity in Norwegian albino rat model of DOCA-salt-induced hypertension assessed as inhibition of systolic blood pressure at 10 mg/kg, po after 3 hrs by non-invasive tail cuff method relative to control; format: functional; summary of the method: as §1
# Rattus norvegicus [12] = test: Antihypertensive activity in Norwegian albino rat model of DOCA-salt-induced hypertension assessed as inhibition of systolic blood pressure at 10 mg/kg, po after 7 hrs by non-invasive tail cuff method relative to control; format: functional; summary of the method: as §1
# Rattus norvegicus [13] = test: Antihypertensive activity in Norwegian albino rat assessed as inhibition of systolic blood pressure at 10 mg/kg, po after 0.15 hrs by invasive carotid artery cannulation method relative to control; format: functional
# Rattus norvegicus [14] = test: Antihypertensive activity in Norwegian albino rat assessed as inhibition of systolic blood pressure at 10 mg/kg, po after 2 hrs by invasive carotid artery cannulation method relative to control; format: functional
# physchem = conditions: buffer, pH 7.4
# Rattus norvegicus [15] = test: Gastrointestinal toxicity in Norwegian rat assessed as ulcerative index at 50 mg/kg, po after 17 hrs; format: organism-based; conditions: in vivo
# Rattus norvegicus [16] = test: Antihypertensive activity in Norwegian albino rat assessed as inhibition of systolic blood pressure at 10 mg/kg, po after 3 hrs by invasive carotid artery cannulation method relative to control; format: functional
# Rattus norvegicus [17] = test: Antihypertensive activity in Norwegian albino rat assessed as inhibition of systolic blood pressure at 10 mg/kg, po after 4 hrs by invasive carotid artery cannulation method relative to control; format: functional
# Rattus norvegicus [18] = test: Antihypertensive activity in Norwegian albino rat assessed as inhibition of systolic blood pressure at 10 mg/kg, po after 1 hr by invasive carotid artery cannulation method relative to control; format: functional
# Rattus norvegicus [19] = test: Antihypertensive activity in Norwegian albino rat assessed as inhibition of systolic blood pressure at 10 mg/kg, po after 0.3 hrs by invasive carotid artery cannulation method relative to control; format: functional
# Myosin light chain kinase, smooth muscle, sequence (Q15746 whole entry): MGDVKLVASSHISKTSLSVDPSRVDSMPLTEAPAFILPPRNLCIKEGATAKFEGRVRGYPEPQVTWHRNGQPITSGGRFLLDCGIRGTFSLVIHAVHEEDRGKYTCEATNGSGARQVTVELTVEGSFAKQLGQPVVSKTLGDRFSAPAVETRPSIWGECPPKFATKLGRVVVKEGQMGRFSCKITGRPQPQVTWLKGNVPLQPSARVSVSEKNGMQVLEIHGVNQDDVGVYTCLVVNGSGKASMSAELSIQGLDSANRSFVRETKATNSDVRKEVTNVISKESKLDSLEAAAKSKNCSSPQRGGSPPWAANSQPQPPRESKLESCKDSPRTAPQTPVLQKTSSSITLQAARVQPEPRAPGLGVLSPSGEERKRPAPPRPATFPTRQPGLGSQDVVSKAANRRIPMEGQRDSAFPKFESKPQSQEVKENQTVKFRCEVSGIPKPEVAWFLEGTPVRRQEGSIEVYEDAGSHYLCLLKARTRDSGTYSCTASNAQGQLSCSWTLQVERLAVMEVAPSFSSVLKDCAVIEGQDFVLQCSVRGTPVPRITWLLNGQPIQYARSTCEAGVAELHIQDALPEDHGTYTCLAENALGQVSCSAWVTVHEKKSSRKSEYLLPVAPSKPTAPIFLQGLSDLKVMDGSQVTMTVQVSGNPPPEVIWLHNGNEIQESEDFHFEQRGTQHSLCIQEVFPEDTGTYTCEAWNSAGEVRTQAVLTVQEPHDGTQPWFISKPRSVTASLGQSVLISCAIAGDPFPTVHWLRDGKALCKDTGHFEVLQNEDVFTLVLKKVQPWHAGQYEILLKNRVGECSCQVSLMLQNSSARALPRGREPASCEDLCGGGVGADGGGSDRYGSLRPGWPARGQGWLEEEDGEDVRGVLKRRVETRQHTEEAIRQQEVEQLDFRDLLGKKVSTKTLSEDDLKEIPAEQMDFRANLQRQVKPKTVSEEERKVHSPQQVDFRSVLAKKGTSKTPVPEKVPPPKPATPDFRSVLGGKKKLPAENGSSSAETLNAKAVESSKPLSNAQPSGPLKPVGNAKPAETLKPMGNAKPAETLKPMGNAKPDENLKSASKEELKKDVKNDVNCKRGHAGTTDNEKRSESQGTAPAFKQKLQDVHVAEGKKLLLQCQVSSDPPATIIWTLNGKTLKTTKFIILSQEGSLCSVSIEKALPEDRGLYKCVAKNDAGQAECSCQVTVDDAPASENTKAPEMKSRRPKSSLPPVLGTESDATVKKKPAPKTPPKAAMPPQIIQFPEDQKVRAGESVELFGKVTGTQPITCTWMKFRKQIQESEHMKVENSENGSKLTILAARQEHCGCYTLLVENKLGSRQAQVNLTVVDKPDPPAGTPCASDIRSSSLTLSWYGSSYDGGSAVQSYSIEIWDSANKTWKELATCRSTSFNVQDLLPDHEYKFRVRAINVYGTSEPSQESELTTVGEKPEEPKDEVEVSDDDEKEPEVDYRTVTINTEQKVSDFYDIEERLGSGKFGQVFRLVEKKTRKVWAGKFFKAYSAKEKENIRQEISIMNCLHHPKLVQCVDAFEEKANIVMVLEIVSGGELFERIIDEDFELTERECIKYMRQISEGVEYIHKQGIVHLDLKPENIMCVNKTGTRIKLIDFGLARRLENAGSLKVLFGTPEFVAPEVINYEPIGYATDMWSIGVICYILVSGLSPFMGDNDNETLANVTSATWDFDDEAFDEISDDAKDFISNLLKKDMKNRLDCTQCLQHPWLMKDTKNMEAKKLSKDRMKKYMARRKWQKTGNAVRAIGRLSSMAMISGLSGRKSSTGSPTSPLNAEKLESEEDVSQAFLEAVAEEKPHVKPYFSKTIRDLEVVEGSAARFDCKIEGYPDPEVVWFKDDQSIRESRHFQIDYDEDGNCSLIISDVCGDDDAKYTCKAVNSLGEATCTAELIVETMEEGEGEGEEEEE
Compound,inhibition in vivo at 10 mg/kg (Rattus norvegicus [1]) [%],inhibition in vivo at 10 mg/kg (Rattus norvegicus [2]) [%],inhibition in vivo at 10 mg/kg (Rattus norvegicus [3]) [%],inhibition in vivo at 10 mg/kg (Rattus norvegicus [4]) [%],inhibition in vivo at 10 mg/kg (Rattus norvegicus [5]) [%],inhibition in vivo at 10 mg/kg (Rattus norvegicus [6]) [%],IC50 ([7]; read-out: IC50) [µM],inhibition in vivo at 10 mg/kg (Rattus norvegicus [8]) [%],inhibition in vivo at 10 mg/kg (Rattus norvegicus [9]) [%],IC50 [10] [µM],inhibition in vivo at 10 mg/kg (Rattus norvegicus [11]) [%],inhibition in vivo at 10 mg/kg (Rattus norvegicus [12]) [%],IC50 ([7]; read-out: pIC50 (converted)) [µM],further results
Cc1cc(C)nc(Nc2nc3ccccc3s2)n1,8.44,1.33,0,7.11,5.33,8.89,> 100,0.44,8.89,> 100,0.44,8.44,,
CC(=O)c1c(C)nc(Nc2nc3ccccc3s2)nc1C,7.52,2.21,0.44,7.08,5.31,8.41,> 100,0.88,7.96,> 100,0.88,7.52,,
CCOC(=O)C1=C(C)NC(OC)N(CC(=O)c2ccc(OC)cc2)C1c1ccc(Cl)cc1 (stereo not drawn),,,,,,,18.2,,,> 100,,,5490,
COC(=O)C1=C(C)N=C2Sc3ccccc3N2C1c1ccccc1Cl (stereo not drawn),28.8,18.1,2.65,24.8,22.6,33.6,9.8,1.77,31.4,> 100,14.6,27,10200,
COC(=O)C1=C(C)N=C2Sc3ccccc3N2C1c1ccc(Cl)cc1 (stereo not drawn),33.6,24.8,11.5,28.8,28.8,40.3,9.1,2.65,38,> 100,14.6,31.4,11000,inhibition in vivo at 10 mg/kg (Rattus norvegicus [13]): 2.21%; inhibition in vivo at 10 mg/kg (Rattus norvegicus [14]): 24.8%; logD (physchem): 5.44; UI (Rattus norvegicus [15]): 0.36; inhibition in vivo at 10 mg/kg (Rattus norvegicus [16]): 31%; inhibition in vivo at 10 mg/kg (Rattus norvegicus [17]): 49.6%; inhibition in vivo at 10 mg/kg (Rattus norvegicus [18]): 15.9%; inhibition in vivo at 10 mg/kg (Rattus norvegicus [19]): 4.42%
COC(=O)C1=C(C)N=C2Sc3ccccc3N2C1c1ccccc1O (stereo not drawn),42,24.1,8.48,33,26.3,46.4,4.3,3.57,43.8,> 100,19.6,36.6,23300,
COC(=O)C1=C(C)N=C2Sc3ccccc3N2C1c1ccc(O)cc1 (stereo not drawn),39.5,25.4,7.89,34.2,29.4,42.1,4.21,3.51,40.8,> 100,19.7,38.2,23800,
COC(=O)C1=C(C)N=C2Sc3ccccc3N2C1c1ccc(N(C)C)cc1 (stereo not drawn),28.8,18.1,2.65,24.8,22.6,33.6,4.37,1.77,31.4,> 100,14.6,27,22900,
CCOC(=O)C1=C(C)N=C2Sc3ccccc3N2C1c1ccccc1Cl (stereo not drawn),28.8,18.1,2.65,24.8,22.6,33.6,10.8,1.77,31.4,> 100,14.6,27,9260,
CCc1nc(Nc2nc3ccccc3s2)nc(C)c1C(C)=O,8,1.33,0,7.56,6.22,8.89,> 100,0.44,8.44,> 100,0.44,8,,
CCOC(=O)C1=C(C)NC(OC)N(CC(=O)c2ccc(Cl)cc2)C1c1ccc(Cl)cc1 (stereo not drawn),,,,,,,41.3,,,> 100,,,2420,
CCOC(=O)C1=C(C)NC(OC)N(CC(=O)c2ccc(Cl)cc2)C1c1ccc(O)cc1 (stereo not drawn),,,,,,,15.2,,,> 100,,,6580,
CCOC(=O)C1=C(C)NC(OC)N(CC(=O)c2ccc(OC)cc2)C1c1ccc(O)cc1 (stereo not drawn),,,,,,,9.8,,,> 100,,,10.2,
CCOC(=O)C1=C(C)NC(OC)N(CC(=O)c2ccc(OC)cc2)C1c1ccc(OC)cc1 (stereo not drawn),,,,,,,4.1,,,> 100,,,24.4,
CCOC(=O)C1=C(C)NC(OC)N(CC(=O)c2ccccc2)C1c1ccc(Cl)cc1 (stereo not drawn),,,,,,,31.3,,,> 100,,,3190,
CCOC(=O)C1=C(C)NC(OC)N(CC(=O)c2ccccc2)C1c1ccc(C)cc1 (stereo not drawn),,,,,,,19.2,,,> 100,,,5210,
CCOC(=O)C1=C(C)NC(OC)N(CC(=O)c2ccc(OC)cc2)C1c1ccc(C)cc1 (stereo not drawn),,,,,,,5.1,,,> 100,,,19.6,
CCOC(=O)C1=C(C)NC(OC)N(CC(=O)c2ccc(Cl)cc2)C1c1ccc(OC)cc1 (stereo not drawn),,,,,,,30.3,,,> 100,,,3300,
CCOC(=O)C1=C(C)NC(OC)N(CC(=O)c2ccc(Cl)cc2)C1c1ccc(C)cc1 (stereo not drawn),,,,,,,29.2,,,> 100,,,3420,
CCOC(=O)C1=C(C)NC(OC)N(CC(=O)c2ccccc2)C1c1ccccc1 (stereo not drawn),,,,,,,23.3,,,> 100,,,4290,
CCOC(=O)C1=C(C)NC(OC)N(CC(=O)c2ccc(Cl)cc2)C1c1ccccc1 (stereo not drawn),,,,,,,33.3,,,> 100,,,3000,
CCOC(=O)C1=C(C)NC(OC)N(CC(=O)c2ccccc2)C1c1ccc(OC)cc1 (stereo not drawn),,,,,,,7.4,,,> 100,,,13.5,
CCOC(=O)C1=C(C)NC(OC)N(CC(=O)c2ccc(OC)cc2)C1c1ccccc1 (stereo not drawn),,,,,,,13.3,,,> 100,,,7.52,
CCOC(=O)C1=C(C)NC(OC)N(CC(=O)c2ccccc2)C1c1ccc(O)cc1 (stereo not drawn),,,,,,,10.2,,,> 100,,,9.8,
CC(C)Cc1ccc(C(C)C(=O)O)cc1 (stereo not drawn) [IBUPROFEN],,,,,,,,,,,,,,UI (Rattus norvegicus [15]): 1.97
